Measurements from ChEMBL document CHEMBL4364256, “Design, synthesis and biological evaluation of antimicrobial diarylimine and -amine compounds targeting the interaction between the bacterial NusB and NusE proteins” (Eur J Med Chem, 2019).
Values after ≈ are worked out from the molar mass of the structure shown. Active and inactive are the calls of the source.

Key:
[1] = (§1) Antimicrobial activity against Staphylococcus saprophyticus ATCC 15305 incubated for 20 hrs by microdilution method; format: functional, Staphylococcus saprophyticus subsp. saprophyticus; settings: ATCC 15305, 20 h
Procedure, shortened: (§2)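 Broth microdilution MIC testing done following CLSI guidelines.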

Staphylococcus aureus [2] = experiment: Antimicrobial activity against Staphylococcus aureus ATCC BAA44 incubated for 20 hrs by microdilution method; format: functional
Procedure, shortened: (§3)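 MIC determined by microdilution following Clinical & Laboratory Standards Institute (CLSI) guidelines, read in µg/mL, against a panel of hospital- and community-acquired MRSA strains.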

[3] = Apparent permeability across apical to basolateral side in human Caco2 cells by LC-MS/MS analysis; format: ADME, cell-based; settings: Caco-2
Erythrocyte = experiment: Hemolytic activity against human erythrocytes at 0.1 to 10 ug/ml incubated for 45 mins; format: ADME, cell-based; settings: 0.75 h
Procedure, shortened: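 Hemolysis was tested on human blood cells with compound at 0.1, 1 and 10 µg/mL, judged against a nonhemolytic cut-off value.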

Staphylococcus aureus [4] = experiment: Antimicrobial activity against CA-methicillin-resistant Staphylococcus aureus W47 ST30 incubated for 20 hrs by microdilution method; format: functional; procedure, shortened: as §3
Staphylococcus aureus [5] = experiment: Antimicrobial activity against Staphylococcus aureus ST22 11B086169 incubated for 20 hrs by microdilution method; format: functional; procedure, shortened: as §3
Staphylococcus aureus [6] = experiment: Antimicrobial activity against Staphylococcus aureus USA300/ST8 incubated for 20 hrs by microdilution method; settings: USA300 ST8, 20 h
Pseudomonas aeruginosa = experiment: Antimicrobial activity against Pseudomonas aeruginosa ATCC 27853 incubated for 20 hrs by microdilution method; format: functional; procedure, shortened: as §2
Acinetobacter baumannii = experiment: Antimicrobial activity against Acinetobacter baumannii ATCC 19606 incubated for 20 hrs by microdilution method; format: functional; procedure, shortened: as §2
Staphylococcus aureus [7] = experiment: Antimicrobial activity against CA-methicillin-resistant Staphylococcus aureus W4 ST338 incubated for 20 hrs by microdilution method; format: functional; procedure, shortened: as §3
Streptococcus pyogenes = experiment: Antimicrobial activity against Streptococcus pyogenes ATCC 19615 incubated for 20 hrs by microdilution method; format: functional; procedure, shortened: as §2
Staphylococcus aureus [8] = experiment: Antimicrobial activity against Staphylococcus aureus HA W231 ST45 incubated for 20 hrs by microdilution method; format: functional; procedure, shortened: as §3
Staphylococcus aureus [9] = experiment: Antimicrobial activity against Staphylococcus aureus ST239 incubated for 20 hrs by microdilution method; format: functional; procedure, shortened: as §3
Staphylococcus aureus [10] = experiment: Antimicrobial activity against CA-methicillin-resistant Staphylococcus aureus W45 ST59 incubated for 20 hrs by microdilution method; settings: W45 ST59, 20 h
[11] = system: Staphylococcus epidermidis; experiment: Antimicrobial activity against Staphylococcus epidermidis ATCC 12228 incubated for 20 hrs by microdilution method; format: functional; procedure, shortened: as §2
Enterococcus faecium = experiment: Antimicrobial activity against Enterococcus faecium ATCC 19433 incubated for 20 hrs by microdilution method; format: functional; procedure, shortened: as §2
Staphylococcus aureus [12] = experiment: microbe, parasite or virus in culture; settings: ATCC 29213, 20 h
Staphylococcus aureus [13] = experiment: microbe, parasite or virus in culture; settings: ATCC 25923, 20 h
Staphylococcus aureus [14] = experiment: Antimicrobial activity against Staphylococcus aureus HA W235 ST5 incubated for 20 hrs by microdilution method; format: functional; procedure, shortened: as §3
Streptococcus pneumoniae = experiment: Antimicrobial activity against Streptococcus pneumoniae ATCC 49619 incubated for 20 hrs by microdilution method; format: functional; procedure, shortened: as §2
Streptococcus agalactiae = experiment: Antimicrobial activity against Streptococcus agalactiae ATCC 12386 incubated for 20 hrs by microdilution method; format: functional; procedure, shortened: as §2
Staphylococcus aureus [15] = experiment: Antimicrobial activity against CA-methicillin-resistant Staphylococcus aureus W46 ST59 incubated for 20 hrs by microdilution method; settings: W46 ST59, 20 h
Staphylococcus aureus [16] = experiment: Antimicrobial activity against Staphylococcus aureus ATCC BAA43 incubated for 20 hrs by microdilution method; format: functional; procedure, shortened: as §3
[17] = microbe, parasite or virus in culture; settings: Enterobacter cloacae, ATCC 13047, 20 h
[18] = system: Enterococcus casseliflavus; experiment: Antimicrobial activity against Enterococcus casseliflavus ATCC 25788 incubated for 20 hrs by microdilution method; format: functional; procedure, shortened: as §2
Bacillus subtilis = experiment: Inhibition of N-terminal LgBiT-fused Bacillus subtilis NusB expressed in Escherichia coli BL21(DE3)pLysS interaction with C- terminal SmBiT-fused Bacillus subtilis NusE expressed in Escherichia coli BL21(DE3)pLysS at 100 uM preincubated for 10 mins followed by NusE addition and measured after 10 mins by nano-glo luciferase assay relative to control
Procedure, shortened: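 NusB and NusE were mixed 1:1 at 1 µM in PBS, with compound at 100 µM. The read-out was percent inhibition of the NusB-NusE interaction.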

Staphylococcus aureus [19] = experiment: Antimicrobial activity against CA-methicillin-resistant Staphylococcus aureus W48 ST217 incubated for 20 hrs by microdilution method; settings: W48 ST217, 20 h
[20] = Cytotoxicity against human HaCaT cells assessed as reduction in cell viability after 48 to 72 hrs by MTT assay; format: cell-based
Staphylococcus aureus [21] = experiment: Bactericidal activity against Staphylococcus aureus ATCC 25923 at 4 times MIC preincubated for up to 24 hrs followed by replating on agar plate and measured after overnight incubation by time-kill; format: functional, organism-based
[22] = Therapeutic index, ratio of CC50 for human HaCaT cells to 1/2 times MIC for Staphylococcus aureus ATCC 25923; format: toxicity; settings: read-out: TI
Staphylococcus aureus [23] = experiment: Bacteriostatic activity against Staphylococcus aureus ATCC 25923 at 1/4 to 1 times MIC preincubated for up to 24 hrs followed by replating on agar plate and measured after overnight incubation by time-kill assay; format: functional, organism-based
[24] = Therapeutic index, ratio of CC50 for human A549 cells to 1/2 times MIC for Staphylococcus aureus ATCC 25923; format: toxicity; settings: read-out: TI
[25] = Cytotoxicity against human A549 cells assessed as reduction in cell viability after 48 to 72 hrs by MTT assay; format: cell-based
Bacteria = experiment: Binding affinity to bacterial NusB assessed as change in chiral structure at 2 ug/ml by circular dichroism spectroscopic analysis
Procedure, shortened: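 Circular dichroism spectra were recorded on NusB at 2.0 µg/mL in neutral phosphate buffer, alone and after mixing with compound at a 1:1 ratio. Binding was read as a change in the spectrum.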

Staphylococcus aureus [26] = experiment: Bacteriostatic activity against Staphylococcus aureus ATCC 25923 at 1 to 4 times MIC preincubated for up to 24 hrs followed by replating on agar plate measured after overnight incubation by time-kill assay; format: functional, organism-based
Staphylococcus aureus [27] = experiment: Growth inhibition of Staphylococcus aureus ATCC 25923 at 1/4 times MIC preincubated for 24 hrs followed by replating on agar plate and measured after overnight incubation by time-kill assay; format: functional, organism-based
[28] = system: Staphylococcus saprophyticus subsp. saprophyticus; experiment: as §1; format: functional; procedure, shortened: as §2
[29] = ATCC 19606 = CIP 70.34 = JCM 6841, 20 h

Row | Compound | MIC [1] [µg/mL] | MIC (Staphylococcus aureus [2]; ATCC BAA44, 20 h) [µg/mL] | MIC (Staphylococcus aureus [4]; W47 ST30, 20 h) [µg/mL] | MIC (Staphylococcus aureus [5]; ST22 11B086169, 20 h) [µg/mL] | MIC (Staphylococcus aureus [6]) [µg/mL] | MIC (Pseudomonas aeruginosa; ATCC 27853, 20 h) [µg/mL] | MIC (Acinetobacter baumannii; [29]) [µg/mL] | MIC (Staphylococcus aureus [7]; W4 ST338, 20 h) [µg/mL] | MIC (Streptococcus pyogenes; ATCC 19615, 20 h) [µg/mL] | MIC (Staphylococcus aureus [8]; HA W231 ST45, 20 h) [µg/mL] | MIC (Staphylococcus aureus [9]; CN79, 20 h) [µg/mL] | MIC (Staphylococcus aureus [10]) [µg/mL] | MIC ([11]; ATCC 12228, 20 h) [µg/mL] | MIC (Enterococcus faecium; ATCC 19433, 20 h) [µg/mL] | MIC (Staphylococcus aureus [12]) [µg/mL] | MIC (Staphylococcus aureus [13]) [µg/mL] | MIC (Staphylococcus aureus [14]; HA W235 ST5, 20 h) [µg/mL] | MIC (Streptococcus pneumoniae; ATCC 49619, 20 h) [µg/mL] | MIC [17] [µg/mL] | inhibition (Bacillus subtilis) [%] | further results
1 | O=[N+]([O-])c1ccc(O)c(CNc2cccc(Cl)c2)c1 | 16 (≈ 57.4 µM) | 8 (≈ 28.7 µM) | 8 (≈ 28.7 µM) | 4 (≈ 14.4 µM) | 8 (≈ 28.7 µM) | > 256 | 128 (≈ 459 µM) | 8 (≈ 28.7 µM) | 16 (≈ 57.4 µM) | 8 (≈ 28.7 µM) | 16 (≈ 57.4 µM) | 8 (≈ 28.7 µM) | 8 (≈ 28.7 µM) | 32 (≈ 115 µM) | 4 (≈ 14.4 µM) | 4 (≈ 14.4 µM) | 8 (≈ 28.7 µM) | 8 (≈ 28.7 µM) | 256 (≈ 919 µM) | 34.9 | Papp A→B [3]: 14.9 ×10⁻⁶ cm/s; Activity (Erythrocyte): Non-Toxic; MIC (Streptococcus agalactiae; ATCC 12386, 20 h): 32 µg/mL (≈ 115 µM); MIC (Staphylococcus aureus [15]): 8 µg/mL (≈ 28.7 µM); MIC (Staphylococcus aureus [16]; ATCC BAA43, 20 h): 4 µg/mL (≈ 14.4 µM); MIC ([18]; ATCC 25788, 20 h): 32 µg/mL (≈ 115 µM); MIC (Staphylococcus aureus [19]): 8 µg/mL (≈ 28.7 µM)
2 | O=[N+]([O-])c1ccc(O)c(CNc2ccccc2Cl)c1 | 8 (≈ 28.7 µM) | 8 (≈ 28.7 µM) | 4 (≈ 14.4 µM) | 4 (≈ 14.4 µM) | 4 (≈ 14.4 µM) | > 256 | 128 (≈ 459 µM) | 4 (≈ 14.4 µM) | 16 (≈ 57.4 µM) | 4 (≈ 14.4 µM) | 8 (≈ 28.7 µM) | 8 (≈ 28.7 µM) | 8 (≈ 28.7 µM) | 32 (≈ 115 µM) | 2 (≈ 7.18 µM) | 2 (≈ 7.18 µM) | 4 (≈ 14.4 µM) | 8 (≈ 28.7 µM) | 256 (≈ 919 µM) | 31 | CC50 [20]: 20.1 µM; Papp A→B [3]: 16.1 ×10⁻⁶ cm/s; Activity (Erythrocyte): Non-Toxic; Activity (Staphylococcus aureus [21]): Active; selectivity ratio [22]: 6; Activity (Staphylococcus aureus [23]): Active; selectivity ratio [24]: 6; MIC (Streptococcus agalactiae; ATCC 12386, 20 h): 32 µg/mL (≈ 115 µM); MIC (Staphylococcus aureus [15]): 4 µg/mL (≈ 14.4 µM); MIC (Staphylococcus aureus [16]; ATCC BAA43, 20 h): 2 µg/mL (≈ 7.18 µM); MIC ([18]; ATCC 25788, 20 h): 32 µg/mL (≈ 115 µM); CC50 [25]: 22.5 µM; MIC (Staphylococcus aureus [19]): 4 µg/mL (≈ 14.4 µM)
3 | CC(C)(C)c1ccccc1NCc1cc([N+](=O)[O-])ccc1O | 2 (≈ 6.66 µM) | 2 (≈ 6.66 µM) | 2 (≈ 6.66 µM) | 2 (≈ 6.66 µM) | 2 (≈ 6.66 µM) | > 256 | > 256 | 2 (≈ 6.66 µM) | 8 (≈ 26.6 µM) | 2 (≈ 6.66 µM) | 2 (≈ 6.66 µM) | 2 (≈ 6.66 µM) | 1 (≈ 3.33 µM) | 8 (≈ 26.6 µM) | 4 (≈ 13.3 µM) | 1 (≈ 3.33 µM) | 2 (≈ 6.66 µM) | 2 to 8 (≈ 6.66 to 26.6 µM) | > 256 | 72.2 | CC50 [20]: 15.1 µM; selectivity ratio [22]: 9; selectivity ratio [24]: 8; MIC (Streptococcus agalactiae; ATCC 12386, 20 h): 8 µg/mL (≈ 26.6 µM); Activity (Bacteria): Active; MIC (Staphylococcus aureus [15]): 2 µg/mL (≈ 6.66 µM); MIC (Staphylococcus aureus [16]; ATCC BAA43, 20 h): 2 µg/mL (≈ 6.66 µM); MIC ([18]; ATCC 25788, 20 h): 16 µg/mL (≈ 53.3 µM); CC50 [25]: 13.4 µM; MIC (Staphylococcus aureus [19]): 2 µg/mL (≈ 6.66 µM)
4 | C#Cc1cccc(/N=C/c2cc([N+](=O)[O-])ccc2O)c1 | – | – | – | – | – | > 256 | 64 (≈ 240 µM) | – | – | – | – | – | – | > 256 | 16 (≈ 60.1 µM) | 8 (≈ 30 µM) | – | 16 (≈ 60.1 µM) | > 256 | 85.3 | Activity (Staphylococcus aureus [26]): Active; growth inhibition (GI) (Staphylococcus aureus [27]): Active
5 | GENTAMICIN | – | – | – | – | – | – | – | – | – | – | – | – | – | – | – | – | – | – | – | – | MIC [28]: 0.0625 µg/mL; MIC (Staphylococcus aureus [2]): > 256 µg/mL; MIC (Staphylococcus aureus [4]): 0.25 µg/mL; MIC (Staphylococcus aureus [5]): 0.25 µg/mL; MIC (Pseudomonas aeruginosa): 2 µg/mL; MIC (Acinetobacter baumannii; ATCC 19606 = CIP 70.34 = JCM 6841): 32 µg/mL; MIC (Staphylococcus aureus [7]): 0.25 µg/mL; MIC (Streptococcus pyogenes): 8 µg/mL; MIC (Staphylococcus aureus [8]): 16 µg/mL; MIC (Staphylococcus aureus [9]; CN79): > 256 µg/mL; MIC [11]: 0.125 µg/mL; MIC (Enterococcus faecium): 16 µg/mL; MIC (Staphylococcus aureus [14]): > 256 µg/mL; MIC (Streptococcus pneumoniae): 32 µg/mL; MIC (Streptococcus agalactiae): 32 µg/mL; MIC (Staphylococcus aureus [16]): > 256 µg/mL; MIC [18]: 4 µg/mL
